Our source for the EC50, CC50 and Ratio values is ChEMBL document CHEMBL1149833, “Lignans from Kadsura angustifolia” (J Nat Prod, 2008).

The subject of data set [1] is Human immunodeficiency virus 1. Description: Antiviral activity against HIV1 in human C8166 cells assessed as prevention of virus-induced cytopathic effect. It is filed as functional, organism-based. The following applies: Human immunodeficiency virus 1, C8166. The method, boiled down: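 HIV-1 infection of C8166 cells, with protection measured as inhibition of virus-induced cytopathic effects and reported as EC50. Cytotoxicity in the same cells was determined in parallel. AZT served as positive control.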
(Cytopathic effects are the visible damage that an infection or toxin causes in cultured cells.)

Data set [2] in a line: Cytotoxicity against human C8166 cells by MTT assay. It is filed as cell-based. In a few lines:
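MTT viability assay on C8166 cells, reported as CC50. It was run in parallel with the HIV-1 cytopathic-effect assay, with AZT as positive control.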

Data set [3] is described as follows: Selectivity index, Ratio of CC50 for human C8166 cells to EC50 for HIV1.

The structures appear in SMILES notation.

The EC50 is the concentration giving half of the maximal effect. A word on the CC50: it is the concentration at which the toxic effect on the cells reaches its halfway point. A higher CC50 goes with lower toxicity to the cells. For `C=CCc1cc(OC)c2c(c1)[C@H](CO)[C@@H](c1ccc(O)c(OC)c1)O2`, the EC50 in data set [1] was 13.1 µM. In addition, the CC50 in data set [2] came to 38.1 µM.
The matching figures for `COc1cc2c(c(O)c1OC)-c1c(cc3c(c1OC)OCO3)[C@@H](O)[C@H](C)[C@H](C)C2` [BINANKADSURIN A]: 3.86 µM and 227 µM.
Consider `COc1cc2c(c(O)c1OC)-c1c(cc(O)c(OC)c1OC)[C@@H](O)[C@H](C)[C@H](C)C2` [DEANGELOYLSCHISANTHERIN F], for which the EC50 in data set [1] stood at 199 µM. The compound also yielded a 50% cytotoxic concentration (CC50) in data set [2] of 281 µM.
On to `COc1c2c(cc3c1-c1c(cc4c(c1OC)OCO4)[C@@H]1O[C@H]3[C@H](C)[C@@H]1C)OCO2` [EPOXIDESCHISANDRIN C], for which, in data set [1], the EC50 is 9.35 µM. In data set [2], this compound displayed a CC50 of 220 µM.
Consider `COc1c2c(cc3c1-c1c(cc4c(c1OC)OCO4)[C@@H](O)[C@@H](C)[C@@H](C)C3)OCO2` [GOMISIN R], for which the concentration for a half-maximal effect (EC50) in data set [1] is 54.6 µM. Moreover, in data set [2], the half-maximal cytotoxic concentration (CC50) was 221 µM.
Regarding `COc1cc2c(c(O)c1OC)-c1c(cc(OC)c(OC)c1OC)[C@@H](OC(C)=O)[C@H](C)[C@H](C)[C@@H]2O` [KADANGUSTIN A], the EC50 in data set [1] was above 200 µM. The half-maximal cytotoxic concentration (CC50) in data set [2] was above 200 µM.
Take `COc1c2c(cc3c1-c1c(cc4c(c1OC)OCO4)[C@@H](OC(C)=O)[C@H](C)[C@H](C)[C@@H]3O)OCO2` [KADANGUSTIN B]: in data set [1], the EC50 was found to be 150 µM. Besides, the CC50 in data set [2] is above 200 µM.
For `COc1cc2c(c(O)c1OC)-c1c(cc(OC)c(OC)c1OC)[C@@H](OC(C)=O)[C@H](C)[C@](C)(O)[C@@H]2OC(=O)/C=C/c1ccccc1` [KADANGUSTIN C], in data set [1], the half-maximal effective concentration (EC50) was found to be 38.3 µM. The 50% cytotoxic concentration (CC50) in data set [2] stood at 190 µM.
As for `COc1cc2c(c(O)c1OC)-c1c(cc(OC)c(OC)c1OC)[C@@H](OC(C)=O)[C@H](C)[C@H](C)[C@@H]2OC(=O)/C=C/c1ccccc1` [KADANGUSTIN D], the concentration giving a half-maximal response (EC50) in data set [1] stood at 25.4 µM. The same compound gave a CC50 in data set [2] of 97.5 µM.
`COc1cc2c(c(O)c1OC)-c1c(cc(OC)c(OC)c1OC)[C@@H](OC(C)=O)[C@H](C)[C@H](C)[C@@H]2OC(=O)c1ccccc1` [KADANGUSTIN E]: the EC50 in data set [1] was 60.8 µM. It took 138 µM to reach half-maximal cytotoxicity in data set [2] (CC50).
In the same order, the values of `C/C=C(/C)C(=O)O[C@@H]1c2cc(OC)c(OC)c(O)c2-c2c(cc(OC)c(OC)c2OC)[C@@H](OC(C)=O)[C@H](C)[C@@H]1C` [KADANGUSTIN F] are 72.6 µM and 160 µM.
Consider `C/C=C(\C)C(=O)O[C@@H]1c2cc(OC)c(OC)c(O)c2-c2c(cc(OC)c(OC)c2OC)[C@@H](OC(C)=O)[C@H](C)[C@@H]1C` [KADANGUSTIN G], for which, in data set [1], the concentration for a half-maximal effect (EC50) was 25.7 µM. In data set [2], this compound yielded a CC50 of 72.2 µM.
Consider `COc1ccc(CC(C)C(C)C(O)c2cc(O)c(OC)c(OC)c2)cc1OC` (centres undefined) [KADANGUSTIN H], for which the EC50 in data set [1] came to 27 µM. It took 30.7 µM to reach half-maximal cytotoxicity in data set [2] (CC50).
Turning to `COc1cc(C(O)C(C)C(C)Cc2cc(OC)c3c(c2)OCO3)cc(O)c1OC` (centres undefined) [KADANGUSTIN I], in data set [1], the half-maximal effective concentration (EC50) was 21.5 µM. This compound had a half-maximal cytotoxic concentration (CC50) in data set [2] of 35.1 µM.
With `COc1ccc(C(c2ccc(OC)c(OC)c2)C(C)C(C)CO)cc1OC` (centres undefined) [KADANGUSTIN J], the EC50 in data set [1] amounted to 44.7 µM. In data set [2], this compound had a 50% cytotoxic concentration (CC50) of 247 µM.
As for `COc1cc2c(c(OC)c1OC)-c1c(cc3c(c1OC)OCO3)[C@H]1O[C@@H]2[C@@H](C)[C@H]1C` [KADSULIGNAN L], the EC50 in data set [1] is 26.2 µM. Moreover, in data set [2], the CC50 worked out at 361 µM.
The matching figures for `COc1cc2c(c(OC)c1OC)-c1c(cc(OC)c(OC)c1OC)[C@@H]1O[C@H]2[C@H](C)[C@@H]1C` [KADSULIGNAN N]: 43.6 µM and 382 µM.
On to `C/C=C(/C)C(=O)O[C@@H]1c2cc(OC)c(OC)c(OC)c2-c2c(cc3c(c2OC)OCO3)[C@@H](OC(C)=O)[C@H](C)[C@]1(C)O` [KADSURARIN], for which the EC50 in data set [1] came to 168 µM. Also, the 50% cytotoxic concentration (CC50) in data set [2] is above 200 µM.
In the same order, the values of `COc1cc(C[C@@H](C)[C@@H](C)Cc2ccc(O)c(OC)c2)ccc1O` [MESODIHYDROGUAIARETIC ACID] are 15.6 µM and 49.1 µM.
The matching figures for `COc1ccc([C@H]2Oc3c(OC)cc(C=O)cc3[C@@H]2C)cc1O` [PERSEAL F]: 40.9 µM and 270 µM.
For the compound `C/C=C(/C)C(=O)Oc1c(OC)c(OC)cc2c1-c1c(cc(O)c(OC)c1OC)[C@@H](O)[C@H](C)[C@H](C)C2` [SCHISANTHERIN F], in data set [1], the EC50 came out at 95.2 µM. The CC50 in data set [2] is above 200 µM.
As to `C/C=C(/C)C(=O)O[C@@H]1c2cc3c(c(OC)c2-c2c(cc4c(c2OC)OCO4)[C@@H](O)[C@H](C)[C@@H]1C)OCO3` [SCHISANTHERIN L], in data set [1], the EC50 was 138 µM. In data set [2], this compound showed a 50% cytotoxic concentration (CC50) above 200 µM.
In the case of `COc1c2c(cc3c1-c1c(cc4c(c1OC)OCO4)[C@@H](O)[C@@H](C)[C@@H](C)[C@@H]3O)OCO2` [SCHISANTHERIN P], in data set [1], the EC50 turned out to be 156 µM. Further, in data set [2], the CC50 is above 200 µM.
In the case of `COc1c2c(cc3c1-c1c(cc4c(c1OC)OCO4)[C@@H](O)[C@H](C)[C@H](C)C3=O)OCO2` [SCHISANTHERIN Q], the half-maximal effective concentration (EC50) in data set [1] was found to be 45.9 µM. In addition, half-maximal cytotoxicity in data set [2] (CC50) was put at 212 µM. The Ratio in data set [3] was determined as 4.61.
